Bioassay records deposited in PubChem by Broad Institute.
In the library only some 2.5% were active in any assay of this set; here they are far more common.
NSD2 HMT inh: NSD2 (human) methyltransferase inhibition. O96028. NSD2 peptide methylation, AlphaScreen, 120 min. inhibition, % at 12.5 µM. actives 0.54% (n = 310,000). AID 743445
CDK5 inh: inhibitors of human CDK5/p35 kinase | Recombinant CDK5/p35, ADP-Glo luminescence, 60 min | inhibition, % at 10 µM | actives 0.01% (n = 330,000) | AID 488839;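 active = highest replicate inhibition of at least 50% and at least 75% of replicates reaching 50%; inconclusive = only one of the two criteria met; inactive = both criteria failed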
dFosB act-1: mouse delta FosB homodimer activation; P13346; purified delta FosB, TAMRA-CDK5 oligo fluorescence polarization; percent of positive-control signal above neutral wells; activation, % at 25 µM; actives 0.99% (n = 340,000);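 active = mean activation above about 17%, with every replicate also reaching it, limit read from the data, passing the limit was not always enough; inconclusive = only one of the two conditions met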
Target sequence (P13346 whole entry, looked up): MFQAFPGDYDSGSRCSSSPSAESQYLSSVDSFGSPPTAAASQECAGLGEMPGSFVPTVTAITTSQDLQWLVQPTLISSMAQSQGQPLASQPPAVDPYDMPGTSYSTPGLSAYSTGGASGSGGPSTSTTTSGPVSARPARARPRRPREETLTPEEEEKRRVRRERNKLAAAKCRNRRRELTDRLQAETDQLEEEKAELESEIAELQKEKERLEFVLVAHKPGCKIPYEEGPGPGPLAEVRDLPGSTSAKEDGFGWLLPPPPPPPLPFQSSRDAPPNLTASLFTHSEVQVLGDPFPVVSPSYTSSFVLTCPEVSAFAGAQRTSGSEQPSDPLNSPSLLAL
SR-BI HDL uptake: inhibitors of mouse SR-BI mediated HDL lipid uptake | Q61009 | ldlA[mSR-BI] CHO cells, DiI-HDL uptake fluorescence, 3 h | inhibition, % at 12.5 µM | actives 0.96% (n = 320,000) | AID 488896;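 active = mean replicate inhibition of at least 70% and a set share of replicates each scoring 70 or more; inconclusive = meets just one of the two criteria; inactive = fails both criteria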
SR-BI uptake up: SR-BI HDL lipid transfer activation; activation, % at 12.5 µM; AID 504775; actives 0.096% (n = 320,000); CHO ldlA[mSR-BI] cells, DiI-HDL uptake fluorescence, 3 h; 100 = double the neutral-control signal;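 active = mean replicate activation of at least 60% and every replicate at or above 60%; inconclusive = mean or all-replicate condition met, but not both; inactive = mean below 60% and not all replicates reaching 60%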
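Assay system: LDL receptor-deficient CHO ldlA cells overexpressing murine SR-BI / Medium: BSA-supplemented, HEPES-buffered Ham's F12, pH 7.4 / Probe or stimulus: DiI-labelled HDL at 10 µg/mL final / Timing: compound with DiI-HDL co-incubation, 3 h at 37 °C / Technique: bottom-read cell fluorescence after medium removal, ex 550/em 595 nm / Measure: HDL uptake via cellular fluorescence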
DYRK1A inh: blocks rat Dyrk1A kinase activity. Q63470. ADP-Glo luminescence, NFATc1 peptide. inhibition, % at 12.5 µM. actives 0.43% (n = 310,000)
dFosB act-2: enhances mouse delta FosB homodimer binding to DNA; shares compounds with dFosB act-1; 2,400 tested, under 10 active; purified delta FosB, TAMRA-CDK5 oligo fluorescence polarization; normalised: neutral wells 0, positive control 100; activation, % at 24.9 µM;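 active = highest replicate activation at or above 34% and every replicate reaching that threshold; inconclusive = meets only one of the two criteria; inactive = meets neither criterion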;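 note: higher polarization means more probe DNA bound by delta FosB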
Numbers stand for hits; – = inactive; ? = inconclusive; · = no result shown. Cut-off read from the data, not from the text of the source, unless noted: active = inhibition above about 50%; inactive = the rest.

SMILES	NSD2 HMT inh	CDK5 inh	dFosB act-1	SR-BI HDL uptake	SR-BI uptake up	DYRK1A inh	dFosB act-2
CC(C)(C)c1ccc(-c2nnc(SCC(=O)Nc3ccc(S(=O)(=O)Nc4nccs4)cc3)n2Cc2ccco2)cc1	–	·	·	·	·	·	·
CCOc1ccc(CCN2C(=S)N([C@@H](CC(C)C)CN3CCCC3CN3C(=S)NC[C@@H]3Cc3ccc(O)cc3)C[C@@H]2Cc2ccc(O)cc2)cc1 (stereo partly specified)	·	–	51	–	–	·	–
CNC(=O)c1ccc(-c2sc3nc(N4CCOCC4)c4c(c3c2N)CC(C)(C)OC4)o1	–	–	–	–	–	·	·
Cc1ccc(SCc2c(C(=O)N/N=C/c3ccc4c(c3)OCO4)nnn2-c2nonc2N)cc1	–	–	52	–	–	–	–
O=C(N/N=C/c1ccccc1O)c1ccncc1	·	–	–	–	–	–	·
Oc1oc(-c2ccccc2Br)nc1C=Nc1ccc(Br)cn1	–	–	47	–	–	–	–
CNc1c(NS(=O)(=O)c2ccc(C(C)(C)C)cc2)c(=O)oc2ccccc12	–	–	60	·	·	–	–
O=C(CO/N=C/c1c(Cl)cccc1Cl)NNC(=O)c1cccc(Cl)c1	–	–	43	–	–	–	–
CCCS(=O)(=O)N1CCC(C(=O)N2CCCC2)CC1	–	–	–	–	–	–	·
O=C(NCc1ccc(F)cc1)C1CCCN(c2nc3ccsc3c(=O)s2)C1 (stereo unspecified)	·	–	75	·	·	–	–
O=C(NCc1ccc2c(c1)OCO2)C1CCN(C(=O)Nc2ccc(Cl)cc2)CC1	·	–	20	–	–	–	–
CCC[C@H]1[C@@H](NC(=O)C(c2ccccc2)c2ccccc2)CC[C@@]23CCCN2C(=O)CCC[C@@H]13	–	·	·	·	·	·	·
CC(SC(C)C(=O)NN=Cc1cccc(F)c1)C(=O)NN=Cc1cccc(F)c1 (stereo unspecified)	–	–	28	–	–	–	–
COc1ccc(C(=O)NNC(=O)C(NC(=O)c2ccccc2NC(=O)c2ccco2)C(C)C)cc1 (stereo unspecified)	–	–	32	–	–	–	–
Oc1ccc(Br)cc1-c1cc(-c2ccc(Cl)cc2)n[nH]1	–	–	28	75	–	–	–
NS(=O)(=O)c1ccc(NC(=O)c2ccc3c(c2)CCN3S(=O)(=O)c2ccccc2)cc1	–	–	32.4	–	–	–	–
CCCc1cc(=O)oc2cc(OCC(=O)NCCc3c[nH]c4ccc(OC)cc34)ccc12	·	–	19	–	–	–	–
COc1cc(/C=C/C(=O)Nc2cccnc2)cc(OC)c1OC	–	–	17.9	–	–	–	–
Cc1nc2cccc(C(=O)Oc3ccc([N+](=O)[O-])cc3)c2o1	–	–	–	–	–	–	·
COc1ccccc1-n1c(SCC(=O)Nc2ccc(NC(C)=O)cc2)nc2c([nH]c3ccccc32)c1=O	–	–	–	–	–	·	·
NC(=O)CC(NC(=O)c1ccc(Br)cc1)c1ccc(NC2CCCCCC2)c([N+](=O)[O-])c1 (stereo unspecified)	·	–	–	–	–	–	·
Cc1cc(NC(=O)CSc2nc3c(c(=O)n2-c2ccc(Br)cc2)SCC3)no1	·	–	42	–	–	–	–
COc1cc(OC)cc(C(=O)Nc2ccccc2-c2nnn(CC(=O)Nc3cc(C)on3)n2)c1	–	–	95	·	·	–	–
CC(=O)Nc1ccc(NC(=O)CSc2nc3c([nH]c4ccccc43)c(=O)n2-c2ccccc2F)cc1	–	–	22	–	–	–	–
COc1cccc2sc(N(CCN(C)C)C(=O)/C=C/c3cccs3)nc12	–	–	–	–	–	·	·
NC(=O)CC(NC(=O)Cc1cccc2ccccc12)c1ccc(NCc2ccc(F)cc2)c([N+](=O)[O-])c1 (stereo unspecified)	·	–	31.6	–	–	–	–
CC1(C)C(=O)Nc2ccccc2N1C(=O)COC(=O)CSc1ccc(Cl)cc1	–	–	–	–	–	–	·
Cc1ccc(S(=O)(=O)N2CCN(C(=O)COC(=O)c3cccc(Cl)c3)CC2)c(C)c1	–	–	–	–	–	–	·
O=C(NCc1ccc(F)cc1)NC(=O)c1ccc(Cl)cc1	–	–	32	–	–	–	–
COc1ccc(NC(=O)COc2cc(C)cc(C)c2)cc1S(=O)(=O)N1CCCCC1	–	–	–	–	–	–	·
